Results published in PMC8091929 (Journal of medicinal chemistry, 2020).
In brackets after ≈: the same amount, converted by molar mass.

Columns and labels:
pneumolysin = assay: Pneumolysin secretion, Western blot of culture supernatant; assay type: cell-based, Streptococcus pneumoniae; details: overnight culture of S. pneumoniae at 1/2 and 1/4 MIC, versus drug-free control
How it was run: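 S. pneumoniae cultured overnight in BHI without agitation, with or without serially diluted test compound; rifampicin and ceftriaxone controls at 2–0.002 μg/mL; 16–20 h. […] Western blot on PVDF, 5% milk/TBST block, rabbit polyclonal anti-pneumolysin 1:1000, overnight at 4 °C.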

S. pneumoniae = assay: Time-kill kinetics, S. pneumoniae; assay type: cell-based, Streptococcus pneumoniae
How it was run: (§1)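 S. aureus was grown in MHB; S. agalactiae and S. pneumoniae in BHI with 5% CO₂. Incubation was 37 °C, 200 rpm. Samples taken at 0, 2, 4 and 6 h were serially diluted 10-fold and plated. CFU/mL was counted after overnight incubation at 37 °C, 5% CO₂. Triplicates.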

[1] = target: E. coli core RNAP with σ^70 (Escherichia coli, UniProt P0A8T7); assay: In vitro transcription initiation assay; assay type: biochemical; details: σ^70, λ PR promoter template, 26-mer RNA
Gram-positive pathogens = assay: MIC against other Gram-positive pathogens; assay type: cell-based
How it was run: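 Broth microdilution followed CLSI, in cation-adjusted Mueller–Hinton broth or BHI where indicated. Twofold dilutions ran from 256 to 0.5 μg/mL, with inoculum ~5 × 10⁵ CFU/mL and 20 h incubation at 37 °C. Panel strains were ATCC Gram-positive strains (Enterococcus, S. aureus, streptococci, staphylococci). MIC was the lowest concentration with no visible growth. At least duplicates.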

[2] = tested on: S. aureus ATCC 29213 cells; assay: Cell content quantification of major macromolecules; assay type: cell-based, Staphylococcus aureus; details: S. aureus ATCC 29213, 1/4 and 1/8 MIC, versus no-drug control
How it was run: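 A master culture of S. aureus ATCC 29213 was inoculated at OD₆₀₀ 0.1 and grown at 37 °C, 200 rpm to OD₆₀₀ 0.2. It was then split into aliquots with test compound or rifampicin at 1/4 and 1/8 MIC, plus an untreated aliquot. Cells were harvested at OD₆₀₀ 0.6 with volumes normalized, then pelleted. DNA, RNA and protein were kit-extracted. DNA and RNA were measured by Qubit BR fluorometric assays and protein by BCA. Triplicates.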

S. aureus = assay: Time-kill kinetics, S. aureus; assay type: cell-based, Staphylococcus aureus; details: over 6 h, even at 16 MIC
How it was run: as §1

[3] = tested on: S. pneumoniae ATP production; assay: ATP production of S. pneumoniae cells; assay type: cell-based, Streptococcus pneumoniae; details: at 1/4 MIC
[4] = Solubility under the conditions of the CH–σ assay; assay type: physicochemical; details: conditions of the CH–σ protein complementation assay
S. agalactiae (GBS) = assay: Time-kill kinetics, S. agalactiae; assay type: cell-based, Streptococcus agalactiae; details: over 6 h, even at 16 MIC
How it was run: as §1

[5] = tested on: B. subtilis BS1048 (RNAP β′-GFP); assay: Confocal microscopy of RNAP-GFP localization; assay type: cell-based, Bacillus subtilis; details: B. subtilis BS1048, at 1/2 MIC, 15 min
How it was run: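 2.5 μL culture placed on fresh 1.2% agarose pad under coverslip; imaged by confocal microscopy (63×/1.3 oil objective, mercury metal halide lamp).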

human erythrocytes = assay: In vitro hemolysis assay; assay type: cell-based; details: 0.1, 1, and 10 μg/mL, 37 °C, 45 min, PBS pH 7.4
How it was run: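 Human whole-blood erythrocytes were pelleted at 500g, 4 °C, 5 min, washed in 150 mM NaCl, resuspended in PBS pH 7.4 and diluted 40×. They were mixed 4:1 with drug solution in PBS containing 0.5% DMSO, giving final 0.1, 1 or 10 μg/mL, and held 45 min at 37 °C (n = 6). Controls were 1% v/v Triton X-100 and PBS. After spinning at 500g for 10 min, supernatant A540 was read and % lysis was normalized to the controls.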

RNAP holoenzyme = details: cited from earlier work
S. pneumoniae ATCC 49619 = assay: MIC by broth microdilution; assay type: cell-based, Streptococcus pneumoniae; details: S. pneumoniae ATCC 49619, broth microdilution, 20 h at 37 °C

E. coli core RNAP with σ^70, sequence (P0A7Z4 whole entry): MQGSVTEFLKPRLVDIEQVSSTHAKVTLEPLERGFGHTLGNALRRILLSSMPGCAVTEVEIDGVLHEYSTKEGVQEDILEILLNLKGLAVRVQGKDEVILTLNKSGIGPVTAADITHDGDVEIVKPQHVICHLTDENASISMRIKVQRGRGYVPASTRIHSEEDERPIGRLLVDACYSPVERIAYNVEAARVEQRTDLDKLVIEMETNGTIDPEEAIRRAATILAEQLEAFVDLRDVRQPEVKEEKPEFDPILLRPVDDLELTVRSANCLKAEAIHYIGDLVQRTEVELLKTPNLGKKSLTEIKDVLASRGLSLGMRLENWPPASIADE
E. coli core RNAP with σ^70, sequence (P0A8T7 whole entry): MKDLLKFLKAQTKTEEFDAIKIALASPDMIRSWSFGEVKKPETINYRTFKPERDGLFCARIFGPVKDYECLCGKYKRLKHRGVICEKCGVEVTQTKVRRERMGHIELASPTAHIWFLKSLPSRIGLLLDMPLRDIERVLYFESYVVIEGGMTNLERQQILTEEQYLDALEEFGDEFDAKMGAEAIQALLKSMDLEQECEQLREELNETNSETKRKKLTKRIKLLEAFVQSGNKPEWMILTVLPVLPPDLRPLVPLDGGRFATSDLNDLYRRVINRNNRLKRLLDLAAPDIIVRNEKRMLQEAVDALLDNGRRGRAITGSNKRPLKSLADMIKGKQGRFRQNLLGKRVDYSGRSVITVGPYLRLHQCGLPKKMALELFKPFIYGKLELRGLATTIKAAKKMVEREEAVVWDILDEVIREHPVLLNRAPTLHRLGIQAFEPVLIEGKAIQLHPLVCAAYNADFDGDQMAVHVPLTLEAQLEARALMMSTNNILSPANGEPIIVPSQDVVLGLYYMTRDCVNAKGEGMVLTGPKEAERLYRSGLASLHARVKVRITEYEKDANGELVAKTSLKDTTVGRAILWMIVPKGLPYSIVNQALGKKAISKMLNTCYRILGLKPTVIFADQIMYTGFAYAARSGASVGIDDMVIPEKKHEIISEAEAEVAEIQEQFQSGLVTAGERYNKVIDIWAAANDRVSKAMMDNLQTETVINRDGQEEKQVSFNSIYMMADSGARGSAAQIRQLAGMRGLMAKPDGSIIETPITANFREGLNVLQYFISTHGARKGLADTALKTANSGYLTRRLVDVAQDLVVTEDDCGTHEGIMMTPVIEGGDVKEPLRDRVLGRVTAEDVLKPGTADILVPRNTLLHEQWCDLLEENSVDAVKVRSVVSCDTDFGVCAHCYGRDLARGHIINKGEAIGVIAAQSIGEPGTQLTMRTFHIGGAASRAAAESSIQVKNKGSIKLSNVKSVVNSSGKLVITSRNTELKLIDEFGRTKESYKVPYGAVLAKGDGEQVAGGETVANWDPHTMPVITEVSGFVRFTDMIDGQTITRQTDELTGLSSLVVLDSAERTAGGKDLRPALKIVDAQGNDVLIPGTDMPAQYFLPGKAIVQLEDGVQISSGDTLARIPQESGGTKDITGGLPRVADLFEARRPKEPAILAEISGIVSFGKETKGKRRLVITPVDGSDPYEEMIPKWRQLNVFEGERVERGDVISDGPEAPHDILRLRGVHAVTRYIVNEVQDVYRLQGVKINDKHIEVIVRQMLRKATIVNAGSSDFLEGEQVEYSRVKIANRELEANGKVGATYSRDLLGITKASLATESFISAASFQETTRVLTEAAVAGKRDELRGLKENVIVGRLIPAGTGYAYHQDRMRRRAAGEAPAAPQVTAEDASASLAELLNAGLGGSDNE
E. coli core RNAP with σ^70, sequence (P0A800 whole entry, further chain): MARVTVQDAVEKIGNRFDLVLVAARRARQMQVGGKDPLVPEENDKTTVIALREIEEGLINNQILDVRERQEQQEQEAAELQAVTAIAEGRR
E. coli core RNAP with σ^70, sequence (P0A8V2 whole entry, further chain): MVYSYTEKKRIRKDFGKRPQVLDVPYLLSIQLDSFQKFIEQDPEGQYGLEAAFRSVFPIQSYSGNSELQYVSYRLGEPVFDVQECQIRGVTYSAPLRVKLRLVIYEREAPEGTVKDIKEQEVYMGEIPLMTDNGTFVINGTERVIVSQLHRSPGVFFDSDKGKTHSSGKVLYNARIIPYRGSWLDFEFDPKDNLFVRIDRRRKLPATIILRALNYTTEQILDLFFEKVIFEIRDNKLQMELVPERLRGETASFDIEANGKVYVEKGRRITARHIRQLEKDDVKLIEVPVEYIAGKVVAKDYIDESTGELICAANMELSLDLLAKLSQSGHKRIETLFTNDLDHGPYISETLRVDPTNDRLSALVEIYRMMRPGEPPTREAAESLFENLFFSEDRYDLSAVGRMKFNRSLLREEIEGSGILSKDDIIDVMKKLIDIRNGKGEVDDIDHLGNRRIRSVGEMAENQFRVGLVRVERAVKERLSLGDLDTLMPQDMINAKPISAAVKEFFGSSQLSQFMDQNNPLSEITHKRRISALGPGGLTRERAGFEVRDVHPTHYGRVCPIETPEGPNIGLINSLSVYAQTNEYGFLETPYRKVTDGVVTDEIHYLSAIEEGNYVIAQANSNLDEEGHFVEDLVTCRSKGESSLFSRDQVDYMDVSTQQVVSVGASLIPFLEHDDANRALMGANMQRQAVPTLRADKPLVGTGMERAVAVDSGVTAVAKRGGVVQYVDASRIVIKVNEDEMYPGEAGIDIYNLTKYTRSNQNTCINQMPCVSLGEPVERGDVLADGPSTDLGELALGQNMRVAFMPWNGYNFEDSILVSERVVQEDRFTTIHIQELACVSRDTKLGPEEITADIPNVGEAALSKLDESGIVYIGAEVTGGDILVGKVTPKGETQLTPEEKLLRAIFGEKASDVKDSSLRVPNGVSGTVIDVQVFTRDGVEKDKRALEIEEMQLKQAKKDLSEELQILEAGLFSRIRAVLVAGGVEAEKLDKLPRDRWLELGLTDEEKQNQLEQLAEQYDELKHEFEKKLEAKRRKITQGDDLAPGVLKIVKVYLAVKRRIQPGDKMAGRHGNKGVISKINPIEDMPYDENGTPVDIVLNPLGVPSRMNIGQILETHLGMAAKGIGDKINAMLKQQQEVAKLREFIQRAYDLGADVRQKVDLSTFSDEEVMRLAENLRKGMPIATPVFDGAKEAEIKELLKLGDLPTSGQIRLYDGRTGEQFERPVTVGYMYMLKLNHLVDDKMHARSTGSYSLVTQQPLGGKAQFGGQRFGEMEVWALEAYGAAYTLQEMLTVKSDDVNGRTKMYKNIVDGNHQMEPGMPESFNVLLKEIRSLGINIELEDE

## CO/N=C(\C(=O)N[C@@H]1C(=O)N2C(C(=O)O)=C(CSc3nc(=O)c(O)nn3C)CS[C@H]12)c1csc(N)n1 [ceftriaxone]
pneumolysin
  pneumolysin levels in culture supernatant: increased

## O=C(O)c1ccc(Cl)cc1NCc1ccc(Sc2ccc(Cl)c(Cl)c2)c([N+](=O)[O-])c1 [Compound 54, 4-Chloro-2-((4-((3,4-dichlorophenyl)thio)-3-nitrobenzyl)amino)-benzoic Acid]
S. pneumoniae; at 1 MIC
  time-kill profile: largely bacteriostatic
S. pneumoniae; at higher concentrations (4 and 16 MICs)
  decrease in cell count: ca. 2 fold log10 decrease
[1]
  inhibition of transcription (RNA synthesis) in vitro: much more potent inhibition
Gram-positive pathogens
  MIC: 1 to 2 µg/mL (≈ 2.07 to 4.13 µM)
[2]
  total RNA levels: reduction
  total levels of DNA: remained mostly unaffected
  total protein levels: Reduction
S. aureus
  time-kill profile: largely bacteriostatic
[3]
  ATP production rate: significant decrease
[4]
  solubility under the testing conditions: insolubility under the testing conditions
S. agalactiae (GBS)
  time-kill profile: largely bacteriostatic
pneumolysin
  pneumolysin levels in culture supernatant: substantial decrease
[5]
  RNAP-GFP localization: delocalization of the fluorescence from the nucleoid

## O=C(O)c1ccccc1C(=O)c1ccc(Sc2ccc(Cl)c(Cl)c2)c([N+](=O)[O-])c1 [Compound 13, 2-(4-((3,4-dichlorophenyl)thio)-3-nitrobenzoyl)benzoic acid]
[1]
  inhibition of transcription (RNA synthesis) in vitro: inhibited transcription
Human erythrocytes
  hemolytic value (% of lysis): < 10%

## O=C(O)c1ccccc1NCc1ccc(Sc2ccc(Cl)c(Cl)c2)c([N+](=O)[O-])c1 [Compound 43, 2-((4-((3,4-Dichlorophenyl)thio)-3-nitrobenzyl)amino)benzoic Acid]
Human erythrocytes
  hemolytic value (% of lysis): < 10%

## CO[C@H]1/C=C/O[C@@]2(C)Oc3c(C)c(O)c4c(O)c(c(/C=N/N5CCN(C)CC5)c(O)c4c3C2=O)NC(=O)/C(C)=C\C=C\[C@H](C)[C@H](O)[C@@H](C)[C@@H](O)[C@@H](C)[C@H](OC(C)=O)[C@@H]1C [rifampicin, reference compound]
[2]
  total RNA levels: reduced
  total levels of DNA: remained mostly unaffected
pneumolysin
  pneumolysin levels in culture supernatant: suppressed

## Nc1ccccc1Sc1ccc(C(=O)c2ccccc2C(=O)O)cc1[N+](=O)[O-] [Compound 1, 2-(4-((2-Aminophenyl)thio)-3-nitrobenzoyl)benzoic acid]
RNAP holoenzyme
  RNAP holoenzyme formation and RNA synthesis in vitro: inhibited

## O=C(Nc1ccccc1C(=O)O)c1ccc(Sc2ccc(Cl)c(Cl)c2)c([N+](=O)[O-])c1 [Compound 41, 2-(4-((3,4-Dichlorophenyl)thio)-3-nitrobenzamido)benzoic Acid]
S. pneumoniae ATCC 49619
  MIC: lost activity completely

## O=C(O)c1ccc(Cl)c(NCc2ccc(Sc3ccc(Cl)c(Cl)c3)c([N+](=O)[O-])c2)c1 [Compound 45, 4-Chloro-3-((4-((3,4-dichlorophenyl)thio)-3-nitrobenzyl)amino)-benzoic Acid]
Human erythrocytes
  hemolytic value (% of lysis): < 10%
